Test results reported in ChEMBL document CHEMBL2057186, “Application of the bicyclo[1.1.1]pentane motif as a nonclassical phenyl ring bioisostere in the design of a potent and orally active γ-secretase inhibitor” (J Med Chem, 2012).
≈ marks a conversion by molar mass, not a printed value.

Key:
[1] = test system: Hepatocyte; assay: Apparent total intrinsic clearance in human hepatocytes assessed per million cells; format: ADME, cell-based
[2] = Tmax in 129/sve mouse plasma at 30 mg/kg, po administered as single dose by LC-MS/MS analysis; format: ADME, organism-based; parameters: dose 30 mg/kg, route oral
In short: (§1)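 Single-dose oral PK in wild-type male 129/sve mice. Formulation was 98% (v/v) Phosal 50 PG with 2% Tween 80. Compound was measured in plasma, brain and CSF. Values are means ± standard deviations (n = 4 or 5).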

[3] = Apparent permeability from apical to basal side of dog RRCK cells; format: ADME, cell-based, Canis lupus familiaris, MDCKII-LE; settings: MDCK
In short: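 Absorptive (A to B) permeability was measured in RRCK cells, a Madin–Darby canine kidney subline isolated for low transporter activity. It estimates intrinsic passive permeability.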

[4] = Ratio of fraction unbound in brain to fraction unbound in plasma in Sprague-Dawley rat; format: ADME
[5] = test system: Liver microsomes; assay: Drug metabolism in human liver microsomes assessed as GSH/GSH-EE adduct formation after 60 mins by LC/MS/MS analysis; format: ADME, Microsome; settings: 1 h
[6] = AUC (last) in 129/sve mouse cerebrospinal fluid at 30 mg/kg, po administered as single dose by LC-MS/MS analysis; format: ADME, organism-based; parameters: time 0 - last, dose 30 mg/kg, route oral
In short: (§2)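 Wild-type male 129/sve mice received a single oral dose in 98% (v/v) Phosal 50 PG / 2% Tween 80. Drug was measured in plasma, brain and CSF. Study was nonserial, so AUC came from mean matrix concentrations at each time point. Values are mean ± SD (n = 4 or 5).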

[7] = Fraction unbound in 129/sve mouse plasma at 30 mg/kg, po administered as single dose; format: ADME, organism-based; parameters: dose 30 mg/kg, route oral
[8] = target: Voltage-gated inwardly rectifying potassium channel KCNH2 (Homo sapiens, UniProt Q12809); assay: Displacement of dofetilide from human ERG
[9] = target: Cytochrome P450 2C19 (Homo sapiens, UniProt P33261); assay: Inhibition of CYP2C19 in human liver microsomes using (S)-mephenytoin as substrate; format: ADME, Microsome
[10] = AUC (last) in 129/sve mouse plasma at 30 mg/kg, po administered as single dose by LC-MS/MS analysis; format: ADME, organism-based; parameters: dose 30 mg/kg, route oral, time 0 - last; in short: as §2
[11] = test system: P-gp; assay: Efflux ratio of apparent permeability from basal to apical side to apical to basal side of MDCK cells expressing human P-gp; format: ADME, cell-based, Canis lupus familiaris; settings: dog, MDCK-MDR1
In short: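 Monolayers were MDCK cells transfected with the human P-glycoprotein (MDR1) gene. Permeability was measured basolateral-to-apical and apical-to-basolateral, and the BA/AB ratio was reported.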

[12] = Ratio of drug level in brain to plasma in Sprague-Dawley rat; format: ADME; settings: read-out: BPR
[13] = target: Cytochrome P450 2C9 (Homo sapiens, UniProt P11712); assay: Inhibition of CYP2C9 in human liver microsomes using diclofenac as substrate; format: ADME, Microsome
[14] = Thermodynamic solubility of the compound at pH 7.4; format: physicochemical; settings: buffer, read-out: Therm_solubility
In short: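 Thermodynamic solubility was measured in aqueous buffer at pH 6.5 and at pH 7.4.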

[15] = Cmax in 129/sve mouse brain at 30 mg/kg, po administered as single dose by LC-MS/MS analysis; format: ADME, organism-based; parameters: dose 30 mg/kg, route oral; in short: as §1

Cytochrome P450 2C19, sequence (P33261 whole entry): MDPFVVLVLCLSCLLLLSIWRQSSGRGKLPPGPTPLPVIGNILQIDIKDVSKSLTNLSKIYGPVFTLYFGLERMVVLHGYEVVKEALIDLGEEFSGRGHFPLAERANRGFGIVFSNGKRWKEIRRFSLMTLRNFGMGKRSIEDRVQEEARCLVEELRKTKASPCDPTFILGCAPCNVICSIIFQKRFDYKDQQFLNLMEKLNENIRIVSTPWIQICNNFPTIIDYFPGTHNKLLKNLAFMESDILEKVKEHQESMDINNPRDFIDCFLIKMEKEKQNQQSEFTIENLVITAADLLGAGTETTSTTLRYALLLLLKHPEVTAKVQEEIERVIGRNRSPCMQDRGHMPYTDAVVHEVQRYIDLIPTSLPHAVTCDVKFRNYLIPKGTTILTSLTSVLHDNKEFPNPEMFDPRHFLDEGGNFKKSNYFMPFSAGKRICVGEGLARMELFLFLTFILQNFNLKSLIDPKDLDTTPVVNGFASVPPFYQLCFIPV
Voltage-gated inwardly rectifying potassium channel KCNH2, sequence (Q12809 whole entry): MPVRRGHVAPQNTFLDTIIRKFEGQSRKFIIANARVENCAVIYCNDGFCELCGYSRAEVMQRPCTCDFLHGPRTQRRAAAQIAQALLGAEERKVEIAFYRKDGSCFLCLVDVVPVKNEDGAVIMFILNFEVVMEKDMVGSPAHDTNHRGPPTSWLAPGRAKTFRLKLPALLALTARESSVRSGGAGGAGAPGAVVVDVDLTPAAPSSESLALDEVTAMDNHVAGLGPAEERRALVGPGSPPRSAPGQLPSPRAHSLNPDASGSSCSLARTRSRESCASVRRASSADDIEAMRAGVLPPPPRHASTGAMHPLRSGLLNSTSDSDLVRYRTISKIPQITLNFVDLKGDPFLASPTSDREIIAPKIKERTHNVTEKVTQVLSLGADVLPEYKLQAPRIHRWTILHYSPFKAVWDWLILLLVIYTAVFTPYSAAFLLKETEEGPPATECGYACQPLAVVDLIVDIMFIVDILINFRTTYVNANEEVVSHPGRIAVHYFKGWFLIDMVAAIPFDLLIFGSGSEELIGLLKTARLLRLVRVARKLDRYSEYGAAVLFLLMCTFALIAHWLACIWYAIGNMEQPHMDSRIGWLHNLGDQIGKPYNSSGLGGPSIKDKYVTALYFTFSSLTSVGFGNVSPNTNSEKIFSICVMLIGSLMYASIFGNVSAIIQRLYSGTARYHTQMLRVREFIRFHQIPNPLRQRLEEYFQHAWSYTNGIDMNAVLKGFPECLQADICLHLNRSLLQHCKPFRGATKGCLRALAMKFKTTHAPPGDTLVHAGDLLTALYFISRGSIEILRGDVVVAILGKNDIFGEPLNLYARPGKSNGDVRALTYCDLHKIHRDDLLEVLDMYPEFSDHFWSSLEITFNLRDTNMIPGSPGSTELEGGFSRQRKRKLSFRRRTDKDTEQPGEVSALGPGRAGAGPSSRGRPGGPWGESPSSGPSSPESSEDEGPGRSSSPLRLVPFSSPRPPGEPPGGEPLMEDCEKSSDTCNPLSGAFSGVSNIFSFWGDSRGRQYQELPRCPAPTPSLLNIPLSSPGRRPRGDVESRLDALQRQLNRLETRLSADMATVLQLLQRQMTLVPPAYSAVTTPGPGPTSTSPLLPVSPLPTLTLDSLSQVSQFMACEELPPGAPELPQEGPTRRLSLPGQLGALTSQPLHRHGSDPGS
Cytochrome P450 2C9, sequence (P11712 whole entry): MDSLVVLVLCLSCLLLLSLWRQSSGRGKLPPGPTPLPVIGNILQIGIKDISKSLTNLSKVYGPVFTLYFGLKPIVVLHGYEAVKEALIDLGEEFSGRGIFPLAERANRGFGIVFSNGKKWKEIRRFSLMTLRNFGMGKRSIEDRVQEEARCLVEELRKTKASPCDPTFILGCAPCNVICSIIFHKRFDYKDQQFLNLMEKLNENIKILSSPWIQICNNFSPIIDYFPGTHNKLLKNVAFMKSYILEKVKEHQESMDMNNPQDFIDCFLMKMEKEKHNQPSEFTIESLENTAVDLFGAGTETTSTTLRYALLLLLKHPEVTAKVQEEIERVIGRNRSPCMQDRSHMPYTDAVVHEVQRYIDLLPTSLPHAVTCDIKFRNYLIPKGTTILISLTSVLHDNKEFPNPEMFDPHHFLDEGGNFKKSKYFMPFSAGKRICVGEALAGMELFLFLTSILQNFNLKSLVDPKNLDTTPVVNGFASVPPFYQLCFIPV

- CLt/F [1]: < 3.8 µL/min
- Tmax [2]: 1 h
- Papp A→B [3]: 19.3 ×10⁻⁶ cm/s
- Ratio [4]: 0.34
- Drug metabolism [5]: Not Active
- AUC(0-t) [6]: 0.118 µM·h
- fraction unbound [7]: 0.0354
- inhibition (INH) [9]: Not Active
- AUC(0-t) [10]: 14.3 µM·h
- efflux ratio [11]: 1.66
- Kp [12]: 0.61
- inhibition (INH) [13]: Not Active
- solubility thermodynamic [14]: 29.4 µM (≈ 14.5 µg/mL)
- Cmax [15]: 5.6 µM
Compound: NC(=O)[C@@H](CCC(F)(F)F)N(CC12CC(c3ncon3)(C1)C2)S(=O)(=O)c1ccc(Cl)cc1
- Activity [8]: Not Active
